Molecules are shown by their SMILES. Where “and” joins values, the source holds several entries; their conditions need not be identical. Identical values can stand only once.

The nature of series [1]: Pharmacokinetics in mice after tail vein injection. Format: in vivo, C57/BL6 mice.
Another series deals with HeLa. As to the kind of experiment: Cytotoxicity, sulforhodamine B assay. It counts as cell-based. Particulars: read-out: 72 hour IC50; HeLa human cervical; exposure 72 h. A general note: Sulforhodamine B stains cellular protein and so reports cell mass.
For the next series, the system named is SK-Mel-5. Briefly: Cytotoxicity, sulforhodamine B assay. It counts as cell-based. Particulars: read-out: 72 hour IC50; SK-Mel-5 human melanoma; exposure 72 h.
A further series concerns healthy dog. Briefly: Toxicity of intravenous PAC-1 in a healthy dog. It counts as in vivo. The following applies: 25 mg/kg as a 5-minute intravenous infusion; transient, not life-limiting.
The test system of the next series is MDA-MB-231. As to the kind of experiment: Cytotoxicity, sulforhodamine B assay. Format: cell-based. Particulars: read-out: 72 hour IC50; MDA-MB-231 human breast; exposure 72 h.
The subject of series [2] is C57/BL6 mice. As to the kind of experiment: Toxicity determination in mice after tail vein injection.
The subject of another series is GL-1. Briefly: Cytotoxicity, sulforhodamine B assay. Format: cell-based. The following applies: read-out: 72 hour IC50; GL-1 dog lymphoma; exposure 72 h.
The subject of series [3] is C57/BL6 mice. Particulars: mouse, in vivo.
The next series relates to Jurkat. Briefly: Cytotoxicity, sulforhodamine B assay. It counts as cell-based. Particulars: read-out: 72 hour IC50; Jurkat human leukemia; exposure 72 h.
The next series concerns OSW. Briefly: Cytotoxicity, sulforhodamine B assay. Format: cell-based. The following applies: read-out: 72 hour IC50; OSW dog lymphoma; exposure 72 h.
The test system of a further series is EL-4. As to the kind of experiment: Cytotoxicity, sulforhodamine B assay. It counts as cell-based. Particulars: read-out: 72 hour IC50; EL-4 mouse lymphoma; exposure 72 h.
Another series relates to U-937. As to the kind of experiment: Cytotoxicity, sulforhodamine B assay. The following applies: read-out: 72 hour IC50, exposure time 72 h. It counts as cell-based, Human.
In a further series the target is T1, procaspase-3 D3A (Homo sapiens, UniProt P42574, D175A/D28A/D9A).
T1 sequence (P42574 1-277 D9A/D28A/D175A): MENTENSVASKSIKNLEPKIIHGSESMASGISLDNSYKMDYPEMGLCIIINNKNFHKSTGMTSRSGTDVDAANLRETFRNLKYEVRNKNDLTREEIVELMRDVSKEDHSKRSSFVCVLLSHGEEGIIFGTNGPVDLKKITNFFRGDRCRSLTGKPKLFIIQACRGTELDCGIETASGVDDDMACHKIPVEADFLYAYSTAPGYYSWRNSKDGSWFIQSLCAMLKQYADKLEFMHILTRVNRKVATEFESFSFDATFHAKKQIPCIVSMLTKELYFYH
As to the kind of experiment: Procaspase-3 activation. It counts as biochemical. Particulars: 50 µM compound; for Incubation time to maximal activity: procaspase-3 7.5 µM, zinc 10 µM. The gist of the method: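 Zinc-free uncleavable procaspase-3 (D9A/D28A/D175A), recombinantly expressed, at 7.5 µM in Chelex-treated 50 mM Hepes, 300 mM NaCl. Incubated with 10 µM ZnSO4. Basal activity read with 200 µM Ac-DEVD-pNA at 405 nm. Vehicle or test compound then added to 50 µM final and activity re-read every 20 min. Activity was taken from the slope and normalised to a zinc-free sample (100%) and DMSO (0%), n=3.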

The conditions of series [4]: read-out: Kd of PAC-1:Zn^2+; cited from earlier work.
In another series the test system is 17–71. Briefly: Cytotoxicity, MTS cell viability assay. It counts as cell-based. Particulars: read-out: 72 hour IC50, 17–71 dog lymphoma, exposure 72 h. On the technique in general: Tetrazolium dyes change colour on reduction, which living cells bring about.
Series [5] can be described thus: Pharmacokinetics in healthy research dogs, single IV dose. It counts as in vivo. Particulars: 25 mg/kg IV; individual dogs Hound A-D.

In the case of `C=CCc1cccc(/C=N/NC(=O)CN2CCN(Cc3ccccc3)CC2)c1O` [PAC-1], in series [1] (20 mg/kg tail vein injection), the Peak plasma concentration is listed as ~ 50 µM. In addition, the half-inhibitory concentration (IC50) with HeLa turned out to be 15.5 ± 3.8 µM; in the series with SK-Mel-5 it was 11.5 ± 3.6 µM; in the series on MDA-MB-231, 9.9 ± 1 µM; in the series with GL-1, 4.9 ± 0.3 µM; with Jurkat it was 5.7 ± 2.8 µM; in the series with OSW it was 8.6 ± 1.3 µM. The IC50 with EL-4 is 3.8 ± 0.9 µM; in the series with U-937, 9.3 ± 0.5 µM; with 17–71 it was 2.5 ± 0.9 µM. Besides, in the series on healthy dog, the “Neurotoxicity in one healthy dog” value is recorded as “grand mal seizure activity”. In the series with C57/BL6 mice [2] (in HPβCD via tail vein injection), this compound displayed a Resolution of neurotoxicity not above 2 h. In addition, the “Dose at which significant neurological symptoms first appear” value in the series with C57/BL6 mice [2] (tail vein injection) was 20 mg/kg. Further, the “Dose where acute neurological symptoms are present” value in the series on C57/BL6 mice [2] (tail vein injection) came out at 50 mg/kg. Moreover, the “Onset of neurotoxicity after drug administration” value in the series with C57/BL6 mice [3] is not above 5 min. Further, the “Incubation time to maximal activity” value at procaspase-3 D3A is 5 min. Moreover, the equilibrium dissociation constant (Kd) in series [4] is 0.052 ± 0.002 µM.
As to `C=CCc1cccc(C=NNC(=O)CN2CCN(Cc3ccc(S(N)(=O)=O)cc3)CC2)c1O` [S-PAC-1], the Peak plasma levels in series [1] (350 mg/kg tail vein injection, without signs of neurotoxicity) is on record as ~ 3500 µM. In addition, in [5], the AUMC0-inf was 93.63 h*h*ug/ml and 104.77 h*h*ug/ml and 90.48 h*h*ug/ml and 101.78 h*h*ug/ml; the Cls is 0.34 L/h/kg and 0.335 L/h/kg and 0.304 L/h/kg and 0.317 L/h/kg; the MRT was 1.27 h and 1.40 h and 1.10 h and 1.29 h; the Tmax is on record as 0.17 h. Besides, in series [5], the distribution volume (Vss) is 0.4325 L/kg and 0.4708 L/kg and 0.3348 L/kg and 0.41 L/kg. At procaspase-3 D3A, the “Incubation time to maximal activity” value came out at 5 min. Also, the “Enhancement of enzymatic activity of the proenzyme” value on procaspase-3 D3A (procaspase-3 D3A 7.5 µM, ZnSO4 10 µM) is reported as “enhances the enzymatic activity of the proenzyme by relief of zinc-mediated inhibition, although to a lesser degree than PAC-1”.

Usually IC50 stands for the concentration that inhibits the measured activity by half. A word on the Kd: it is the equilibrium constant for the complex coming apart. For orientation: MRT means a mean duration of stay, worked out from the concentration-time curve. Usually Tmax stands for the time at which the peak concentration occurs. In general, Vss refers to the apparent volume that relates the amount in the body to the concentration in plasma or blood. A high value points to extensive tissue distribution.

The values are drawn from publication PMC3113694 (Cancer research, 2010).
